Measurements taken from ChEMBL document CHEMBL1154000, “Modified low molecular weight cyclic peptides as mimetics of BDNF with improved potency, proteolytic stability and transmembrane passage in vitro” (Bioorg Med Chem, 2009).

Key:
[1] = Increase in neuronal survival in embryonic chick dorsal root ganglion sensory neurons assessed as normalized neuronal survival response equivalent to 20% for BDNF after 48 hrs; assay type: functional, Gallus gallus, DRG neuron
Method in brief: (§1)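 Primary embryonic chick DRG sensory neuron cultures. Peptides tested in log10 increments, with surviving neurons counted after 48 h. Triplicate well counts averaged and normalised between BDNF positive (100%) and negative (0%) controls. Data given as mean ± SEM, n = 3–4. pEC20BDNF is the negative log10 of the concentration giving 20% of the BDNF survival response.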

[2] = Increase in neuronal survival in embryonic chick dorsal root ganglion sensory neurons at 10 uM to 0.1 nM after 48 hrs relative to BDNF; assay type: functional, Gallus gallus, DRG neuron; conditions: in the assay text read “at 100 uM” for “at 10 uM to 0.1 nM”; method in brief: as §1
[3] = Stability in mouse plasma assessed as half life at 0.2 mg; assay type: ADME, cell-free
Method in brief: (§2)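 Peptide (0.2 mg) incubated at 37 °C in single-mouse plasma diluted 50% in PBS, sampled over 24 h. Each aliquot put on ice, treated with lysine (1000 equiv) to displace protein binding, then MeCN to precipitate proteins, centrifuged at 4 °C and diluted for HPLC. Peak areas taken as ratio to 4-isopropylbenzyl alcohol internal standard, as % of t = 0; three experiments.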

[4] = Apparent permeability across apical to basolateral side in human Caco-2 cells at 200 uM after 150 mins; assay type: ADME, cell-based
Method in brief: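 Caco-2 cells (passage 82–96) grown 24–25 days on polycarbonate Transwell supports (0.45 µm pore, 1.13 cm²). Basolateral samples taken every 30 min for 150 min with buffer replacement. Samples acetylated, lyophilised, redissolved in 2% TFA and centrifuged; bis-acetylated peptide quantified by LCMS. Papp given as mean ± SEM from 3–4 monolayers.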

Plasma = test: (§3) Stability in mouse plasma assessed as degradation; assay type: ADME, cell-free; method in brief: as §2
[5] = Increase in neuronal survival in embryonic chick dorsal root ganglion sensory neurons at 10 uM to 0.1 nM after 48 hrs relative to BDNF
[6] = Increase in neuronal survival in embryonic chick dorsal root ganglion sensory neurons at 10 uM to 10 nM after 48 hrs relative to BDNF; assay type: functional, Gallus gallus, DRG neuron; method in brief: as §1
[7] = Increase in neuronal survival in embryonic chick dorsal root ganglion sensory neurons at 0.1 uM after 48 hrs relative to BDNF; assay type: functional, Gallus gallus, DRG neuron; conditions: in the assay text read “0.01 uM” for “0.1 uM”; method in brief: as §1
[8] = as §3; assay type: ADME, cell-free; conditions: read-out: Activity; method in brief: as §2

half-life [3]	Papp A→B at 2.5 h, 200 µM [4]	Activity (Plasma)	metabolised [8]	Structure (SMILES)	Activity [1]	Activity [2]	Activity [5]	Activity [6]	Activity [7]
> 24 h	0.642 ×10⁻⁶ cm/s	Stable		C[C@@H]1NC(=O)[C@H]2CCCN2C(=O)[C@H](CCCNC(=N)N)NC(=O)[C@H](CCCCN)NC(=O)[C@H](CCCCN)NC1=O	7.3	67.7%	37.3%		
	0.929 ×10⁻⁶ cm/s			CCCCC(=O)NCCCC[C@@H]1NC(=O)[C@H]2CCCN2C(=O)[C@H](CCCNC(=N)N)NC(=O)[C@H](CCCCN)NC(=O)[C@H](CCCCN)NC1=O	7.7			39.4%	
				CCCCCCCCCCCCCCCC(=O)NCCCC[C@@H]1NC(=O)[C@H]2CCCN2C(=O)[C@H](CCCNC(=N)N)NC(=O)[C@H](CCCCN)NC(=O)[C@H](CCCCN)NC1=O	9.1			49.4%	28.4%
> 24 h	0.922 ×10⁻⁶ cm/s		20%	CCCCCCCC(=O)NCCCC[C@@H]1NC(=O)[C@H]2CCCN2C(=O)[C@H](CCCNC(=N)N)NC(=O)[C@H](CCCCN)NC(=O)[C@H](CCCCN)NC1=O	7.5			38.7%	
	0.288 ×10⁻⁶ cm/s			CCCC[C@@H]1NC(=O)[C@H]2CCCN2C(=O)[C@H](CCCNC(=N)N)NC(=O)[C@H](CCCCN)NC(=O)[C@H](CCCCN)NC1=O	6.2			36.2%	
				N=C(N)NCCC[C@@H]1NC(=O)[C@H](CCCCN)NC(=O)[C@H](CCCCN)NC(=O)[C@H](CCCCN)NC(=O)[C@H]2CCCN2C1=O	7.5			60.9%	
				N=C(N)NCCC[C@@H]1NC(=O)[C@H](CCCCN)NC(=O)[C@H](CCCCN)NC(=O)[C@H](Cc2ccccc2)NC(=O)[C@H]2CCCN2C1=O	5.3			21.8%	
